In article PMC3018684 (Free radical research, 2010):

Legend:
[1] = molecular target: purified human MPO (Homo sapiens, UniProt P05164); test: Inhibition kinetics of MPO-dependent TMB oxidation by thiol antioxidants; type: biochemical; settings: for mode of inhibition of MPO-catalyzed oxidation of TMB: double reciprocal plots 1/V vs 1/[TMB]
How it was run: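 Purified human MPO (1.5 nM) incubated with test thiol at 0.1–1 μM. Activity measured as initial rate of TMB oxidation, with TMB varied from 20 to 180 μM. Data plotted as double reciprocal 1/V vs 1/[TMB] (Lineweaver-Burk) for each inhibitor level. Slopes of these lines replotted against inhibitor concentration to derive Ki.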

[2] = test system: MPO compound I and II; settings: cited from earlier work; for rate constant k of reaction with compound I and II of MPO: both compound I and II
[3] = test system: NF-κB; settings: GSH 1 mM with CF sputum sol-phase 10 μl/ml, HBE1 cells
[4] = cited from earlier work
[5] = pH 7.4; cited from earlier work
[6] = test system: MPO in CF sputum; type: biochemical, human; settings: extrapolated from IC50 in about 2000-fold diluted sputum (Fig 4)
[7] = Ex vivo scavenging of N-chloramines in CF sputum sol-phase; set-up: species or system human; settings: 2 μM antioxidant, 25 μl CF sputum sol-phase, 30 min
[8] = CF patients, 300/450 mg three times daily for 14 days; cited from earlier work
[9] = test system: ground state ferric MPO; settings: cited from earlier work
[10] = no reference given; cited from earlier work
[11] = inhalation in CF patients, secondary to acidic nature; no reference given; cited from earlier work
[12] = oral 0.6–1.0 g three times daily for 4 weeks; cited from earlier work

Sequence of purified human MPO (P05164 279-745 limits assumed): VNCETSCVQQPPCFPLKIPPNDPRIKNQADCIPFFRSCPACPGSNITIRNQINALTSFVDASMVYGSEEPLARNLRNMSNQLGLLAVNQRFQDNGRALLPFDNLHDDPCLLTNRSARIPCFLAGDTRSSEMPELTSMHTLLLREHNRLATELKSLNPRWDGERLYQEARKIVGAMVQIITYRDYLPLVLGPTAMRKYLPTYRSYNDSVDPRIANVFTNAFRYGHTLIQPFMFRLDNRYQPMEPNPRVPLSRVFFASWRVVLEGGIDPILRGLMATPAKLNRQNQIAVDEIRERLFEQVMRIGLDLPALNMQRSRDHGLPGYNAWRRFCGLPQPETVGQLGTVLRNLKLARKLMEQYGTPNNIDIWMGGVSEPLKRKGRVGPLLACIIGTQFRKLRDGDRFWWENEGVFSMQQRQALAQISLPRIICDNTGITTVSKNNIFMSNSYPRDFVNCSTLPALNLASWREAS
Sequence of purified human MPO (P05164 165-273 limits assumed): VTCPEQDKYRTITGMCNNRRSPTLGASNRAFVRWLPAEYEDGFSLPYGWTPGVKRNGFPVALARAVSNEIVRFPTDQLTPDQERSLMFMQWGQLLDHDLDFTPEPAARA

SMILES: N[C@@H](CCC(=O)N[C@@H](CS)C(=O)NCC(=O)O)C(=O)O [GSH, glutathione]
- Ki [1]: 80 nM
- mode of inhibition of MPO-catalyzed oxidation of TMB [1]: competitive
- rate constant k of reaction with compound I and II of MPO [2]: 10^1–10^2 M^−1s^−1
- p65 nuclear translocation induced by CF sputum (sol-phase) [3]: inhibit p65 nuclear translocation
- rate constant k of reaction with taurine chloramine [4]: 115 ± 14 M⁻¹ s⁻¹
- second-order rate constant for reaction with H2O2 [5]: 0.87 M⁻¹ s⁻¹
- respiratory tract lining fluid concentration required to inhibit MPO in the CF airway [6]: 1 to 50 mM
- lowering of N-chloramine levels [7]: 62 ± 11%
- lung function after aerosolized GSH [8]: improved lung function

SMILES: OO [H2O2]
- rate constant k of reaction with ground state ferric MPO [9]: 2.6e+07 M⁻¹ s⁻¹

SMILES: CC(=O)N[C@@H](CS)C(=O)O [NAC, N-acetylcysteine]
- mode of inhibition of MPO-catalyzed oxidation of TMB [1]: non-competitive
- pKa [10]: 2.2
- side effects on inhalation [11]: can induce bronchospasm
- rate constant k of reaction with compound I and II of MPO [2]: 10^1–10^2 M^−1s^−1
- rate constant k of reaction with taurine chloramine [4]: 46 ± 7 M⁻¹ s⁻¹
- reactivity with taurine chloramine relative to GSH (times less reactive) [4]: approx. 2.5
- lung function, as assessed by FEV1 [12]: no improvement in lung function
- neutrophil GSH content [12]: increased neutrophil GSH content
- neutrophil influx in CF airways [12]: decreased neutrophil influx in CF airways
- sputum IL-8 levels [12]: decreased sputum IL-8 levels
- sputum elastase activity [12]: decreased sputum elastase activity
- second-order rate constant for reaction with H2O2 [5]: 0.16 M⁻¹ s⁻¹
- respiratory tract lining fluid concentration required to inhibit MPO in the CF airway [6]: 1 to 50 mM
- lowering of N-chloramine levels [7]: 80 ± 11%

SMILES: Cc1cc(-c2cc(C)c(N)c(C)c2)cc(C)c1N [TMB, 3, 3′, 5, 5′-tetramethylbenzidine]
- rate constant of reaction with MPO compound I [2]: 3.6e+06 M⁻¹ s⁻¹
- rate constant of reaction with MPO compound II [2]: 940000 M⁻¹ s⁻¹
